Source: PubChem BioAssay AID504351 (Broad Institute, 2011)
Records with an inconclusive call do not appear. The source made the active and inactive calls.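 Rule for the calls: active = every replicate test active, meaning falling signal with half-maximal potency at most ten times the top valid dose; inconclusive = replicate test calls disagree with each other; inactive = every replicate test inactive, including signal rising instead.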

Target: S. pyogenes UMAA2166, streptokinase activity in supernatant, OD405, 6 h
Assay: S. pyogenes streptokinase expression inhibitors, potency, dose response, OD405 absorbance, dry powder, set 3 (AID 504351)
Settings: not given
In short: (§1)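 Assay system: group A Streptococcus cultures; quantity: bacteria seeded at OD600 of 0.015; times: 6 h compound exposure of cultures at 37 °C; dosing: serial compound dilutions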
`Cc1ccc(C(=O)n2c3ccccc3c3ccncc32)cc1` showed an AC50 of 40.9 µM.
In the case of `CCCOc1ccc(-c2nc(OC(C)C)c3ccccc3n2)cc1`, the AC50 is reported as 37.5 µM.
`O=C(Nc1ccc(Sc2ccccc2)cc1)c1ccccc1Cl` showed an AC50 of 44.4 µM.
`CCCOc1ccc(-c2nc(NC)c3ccccc3n2)cc1` gave an AC50 of 31.6 µM.

Target: not listed separately
Assay: as above
Settings: S. pyogenes UMAA2166, streptokinase activity in supernatant, OD405, 6 h; at 50 µM (top of the series)
In short: as §1
With `O=c1[nH]c(-c2cccc(Cl)c2)nc2ccccc12` the “activity change, negative = inhibition” value was “inactive”.
In the case of `O=c1[nH]c(-c2cccc(F)c2)nc2ccccc12`, the “activity change, negative = inhibition” value is reported as “inactive”.
With `COc1nc(-c2cccc(F)c2)nc2ccccc12` the “activity change, negative = inhibition” value was “inactive”.
For `CS(=O)(=O)c1ccc(NC(=O)c2ccccc2Cl)cc1`, the “activity change, negative = inhibition” value was “inactive”.
For `CCCOc1ccc(-c2nc(OC)c3ccccc3n2)cc1`, the “activity change, negative = inhibition” value was “inactive”.
In the case of `COc1ccccc1C(=O)n1c2ccccc2c2ccccc21`, the “activity change, negative = inhibition” value is reported as “inactive”.
In the case of `COc1ccc(S(=O)(=O)c2ccc(NC(=O)c3ccccc3Cl)cc2C#N)cc1`, the “activity change, negative = inhibition” value is reported as “inactive”.
With `COc1nc(-c2cccc(Cl)c2)nc2ccccc12` the “activity change, negative = inhibition” value was “inactive”.
In the case of `CCCOc1ccc(-c2nc(N(C)C)c3ccccc3n2)cc1`, the “activity change, negative = inhibition” value is reported as “inactive”.
In the case of `Cc1ccc(C(=O)n2c3ccccc3c3ccccc32)cn1`, the “activity change, negative = inhibition” value is reported as “inactive”.
For `COc1ccc(Sc2ccc(NC(=O)c3ccccc3Cl)cc2C#N)cc1`, the “activity change, negative = inhibition” value was “inactive”.
With `COc1ccc(Sc2ccc(N(C(=O)c3ccccc3Cl)C(=O)c3ccccc3Cl)cc2C#N)cc1` the “activity change, negative = inhibition” value was “inactive”.
For `O=C(c1ccc(N2CCOCC2)cc1)n1c2ccccc2c2ccccc21`, the “activity change, negative = inhibition” value was “inactive”.
For `COc1ccc(Sc2ccc(NC(=O)c3ccccc3Cl)cc2)cc1`, the “activity change, negative = inhibition” value was “inactive”.
In the case of `Cc1ccc(C(=O)n2c3ccccc3c3cccnc32)cc1`, the “activity change, negative = inhibition” value is reported as “inactive”.
For `COc1ccc(C(=O)n2c3ccccc3c3ccccc32)cc1`, the “activity change, negative = inhibition” value was “inactive”.
For `Cc1ccc(NC(=O)n2c3ccccc3c3ccccc32)cc1`, the “activity change, negative = inhibition” value was “inactive”.
For `CCCOc1ccc(-c2nc(OCCCOC)c3ccccc3n2)cc1`, the “activity change, negative = inhibition” value was “inactive”.
With `COc1cccc(-c2nc3ccccc3c(=O)[nH]2)c1` the “activity change, negative = inhibition” value was “inactive”.
In the case of `COc1ccc(Sc2ccc(NC(=O)c3ccccc3OC)cc2C#N)cc1`, the “activity change, negative = inhibition” value is reported as “inactive”.
For `Cc1ccc(C(=O)n2ncc3ccccc32)cc1`, the “activity change, negative = inhibition” value was “inactive”.
In the case of `O=c1[nH]c(-c2ccc(Cl)cc2)nc2ccccc12`, the “activity change, negative = inhibition” value is reported as “inactive”.
In the case of `CCCOc1ccc(-c2nc3ccccc3c(=O)[nH]2)cc1`, the “activity change, negative = inhibition” value is reported as “inactive”.
In the case of `COc1nc(-c2ccc(Cl)cc2)nc2ccccc12`, the “activity change, negative = inhibition” value is reported as “inactive”.
With `COc1ccc(Sc2ccc(NC(=O)c3ccc(C)cc3)cc2C#N)cc1` the “activity change, negative = inhibition” value was “inactive”.
In the case of `CC(C)Oc1ccc(-c2nc3ccccc3c(=O)[nH]2)cc1`, the “activity change, negative = inhibition” value is reported as “inactive”.
With `COc1ccc(Sc2ccc(N)cc2C#N)cc1` the “activity change, negative = inhibition” value was “inactive”.
With `CCCOc1ccc(-c2nc(Oc3ccc(F)cc3)c3ccccc3n2)cc1` the “activity change, negative = inhibition” value was “inactive”.
With `CCCOc1ccc(-c2nc(Oc3ccc(C)cc3)c3ccccc3n2)cc1` the “activity change, negative = inhibition” value was “inactive”.
With `COc1ccc2c(c1)c1cc(OC)ccc1n2C(=O)c1ccc(C)cc1` the “activity change, negative = inhibition” value was “inactive”.
In the case of `O=C(c1cscn1)n1c2ccccc2c2ccccc21`, the “activity change, negative = inhibition” value is reported as “inactive”.
For `COc1cccc(-c2nc(OC)c3ccccc3n2)c1`, the “activity change, negative = inhibition” value was “inactive”.
With `COc1ccc(Sc2ccc(NC(=O)c3ccccc3C#N)cc2C#N)cc1` the “activity change, negative = inhibition” value was “inactive”.
For `COc1ccc(Sc2ccc(NCc3ccccc3Cl)cc2C#N)cc1`, the “activity change, negative = inhibition” value was “inactive”.
With `COc1ccc(Sc2ccc(NC(=O)c3ccc(OC)cc3)cc2C#N)cc1` the “activity change, negative = inhibition” value was “inactive”.
